Legend:
[1] = organism: Mus musculus; assay: Compound was tested for the drug concentration that inhibited cell growth by 50% compared to un treated control cultures of Panc 02 cells; format: functional, cell-based; conditions: Panc02
How it was run: (§1)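 Exponentially growing cells, seeded at 1.5×10^4 cells/mL in McCoy's 5A with 10% FCS, exposed to drug over 2×10^-5 to 2×10^-12 M for 6 days at 37 °C. Cells fixed in 10% formaldehyde, stained with 0.1% crystal violet, and counted by inverted phase-contrast microscopy. IC50 taken from dose-response curves of surviving fraction versus untreated controls; mean of duplicates.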

[2] = tested on: CHO; assay: Drug concentration that inhibit cell growth by 50% compared to un treated control cultures of CHO cells (for 6 days at 37 degree Centigrade); format: functional, cell-based; conditions: Cricetulus griseus, 144 h; how it was run: as §1
[3] = tested on: CHO; assay: Compound was tested for the drug concentration that inhibited cell growth by 50% compared to un treated control cultures of CHO /DOX cell line; format: functional, cell-based; conditions: Cricetulus griseus; how it was run: as §1
[4] = Compound was tested for the drug concentration that inhibited cell growth by 50% compared to un treated control cultures of CA 755 cells(murine carcinoma 755 cells); format: functional, Mus musculus; how it was run: as §1
[5] = Compound was tested for the drug concentration that inhibited cell growth by 50% compared to untreated control cultures of CA 755 cells(murine carcinoma 755 cells); format: functional; conditions: Mus musculus; how it was run: as §1
[6] = organism: Mus musculus; assay: Compound was tested for the drug concentration that inhibited cell growth by 50% compared to untreated control cultures of Panc 02 cells; format: functional, cell-based; conditions: Panc02; how it was run: as §1

## COc1cccc2c1C(=O)c1c(O)c3c(c(O)c1C2=O)CC(O)(C(=O)CO)CC3OC1CC(NCCC(C)(C)C(OC(C)=O)OC(C)=O)C(O)C(C)O1 (stereo not given)
[1]
  IC50: 95 nM
[2]
  IC50: 120 nM
[3]
  IC50: 290 nM
[4]
  IC50: 90 nM

## COc1cccc2c1C(=O)c1c(O)c3c(c(O)c1C2=O)CC(O)(C(=O)CO)CC3OC1CC(NCCCOCCC(OC(C)=O)OC(C)=O)C(O)C(C)O1 (stereo not given)
[1]
  IC50: 80 nM
[2]
  IC50: 100 nM
[3]
  IC50: 210 nM
[4]
  IC50: 90 nM

## COc1cccc2c1C(=O)c1c(O)c3c(c(O)c1C2=O)CC(O)(C(=O)CO)CC3OC1CC(NCCCCCC(OC(C)=O)OC(C)=O)C(O)C(C)O1 (stereo not given)
[1]
  IC50: 14 nM
[2]
  IC50: 26 nM
[3]
  IC50: 13 nM
[4]
  IC50: 3.1 nM

## COc1cccc2c1C(=O)c1c(O)c3c(c(O)c1C2=O)CC(O)(C(=O)CO)CC3OC1CC(N(C)CCCCC(OC(C)=O)OC(C)=O)C(O)C(C)O1 (stereo not given)
[1]
  IC50: 140 nM
[2]
  IC50: 65 nM
[3]
  IC50: 185 nM
[4]
  IC50: 130 nM

## COc1cccc2c1C(=O)c1c(O)c3c(c(O)c1C2=O)CC(O)(C(=O)CO)CC3OC1CC(NCCOCCC(OC(C)=O)OC(C)=O)C(O)C(C)O1 (stereo not given)
[1]
  IC50: 60 nM
[2]
  IC50: 55 nM
[3]
  IC50: 96 nM

## COc1cccc2c1C(=O)c1c(O)c3c(c(O)c1C2=O)CC(O)(C(=O)CO)CC3OC1CC(NCCCCCCCC(OC(C)=O)OC(C)=O)C(O)C(C)O1 (stereo not given)
[1]
  IC50: 110 nM
[2]
  IC50: 250 nM
[3]
  IC50: 170 nM
[4]
  IC50: 14 nM

## CCCCCNC1CC(OC2CC(O)(C(=O)CO)Cc3c(O)c4c(c(O)c32)C(=O)c2c(OC)cccc2C4=O)OC(C)C1O (stereo not given)
[1]
  IC50: 100 nM
[4]
  IC50: 33 nM

## COc1cccc2c1C(=O)c1c(O)c3c(c(O)c1C2=O)CC(O)(C(=O)CO)CC3OC1CC(NCCCC(=O)O)C(O)C(C)O1 (stereo not given)
[1]
  IC50: 240 nM
[2]
  IC50: 203 nM
[3]
  IC50: 950 nM
[4]
  IC50: 150 nM

## COc1cccc2c1C(=O)c1c(O)c3c(c(O)c1C2=O)CC(O)(C(=O)CO)CC3OC1CC(NCCCCCOC(C)=O)C(O)C(C)O1 (stereo not given)
[1]
  IC50: 67 nM
[2]
  IC50: 83 nM
[3]
  IC50: 350 nM
[4]
  IC50: 140 nM

## COc1cccc2c1C(=O)c1c(O)c3c(c(O)c1C2=O)C[C@@](O)(C(=O)CO)C[C@@H]3O[C@H]1C[C@H](N)[C@H](O)[C@H](C)O1 [DOXORUBICIN]
[5]
  IC50: 14 nM
[6]
  IC50: 65 nM

Reference: ChEMBL document CHEMBL1131568, “Intensely potent doxorubicin analogues: structure-activity relationship” (J Med Chem, 1998)
